Activity calls are given as the source filed them. No cut-off for these calls is given here.
Experiments:
[1] = Partition coefficient in octanol-buffer at a pH 7.4; assay type: physicochemical
Procedure, shortened: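 Distribution between 1-octanol and Na⁺/K⁺-phosphate buffer at pH 7.4, each phase presaturated with the other. Tubes were shaken closed and phases separated by centrifugation. Concentrations were measured by HPLC (C18) with electrochemical detection.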

[2] = Ionization constant in presence of nitrogen; assay type: physicochemical; details: read-out: pKa1
Procedure, shortened: (§1)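 pKa was determined by the Albert and Serjeant method, as the mean of three to four determinations.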

[3] = Ionization constant in presence of hydroxyl; assay type: physicochemical; details: read-out: pKa2; procedure, shortened: as §1
Rattus norvegicus [4] = assay: In Vivo effect on concentration of DOPAC in rat striatum at 1 umol/kg; assay type: functional
Rattus norvegicus [5] = assay: In Vivo effect on concentration of HVA in rat striatum at 1 umol/kg; assay type: functional
D(2) dopamine receptor = D(2) dopamine receptor (Rattus norvegicus, UniProt P61169); assay: Potency to displace the specific in vitro binding of [3H]DP-5,6-ADTN to rat striatal membrane; parameters: species or system Striatum
Procedure, shortened: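 Homogenized, washed rat striatal membranes were incubated with [³H]-DP-5,6-ADTN. Nonspecific binding was defined with 10⁻⁶ M (+)-butaclamol. Competitor was tested over 10⁻¹¹–10⁻⁴ M, in triplicate.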

Rattus norvegicus [6] = assay: In Vivo effect on concentration of DOPAC in rat striatum at dose of 0.4 umol/kg administered intraperitoneally; assay type: functional
Rattus norvegicus [7] = assay: In Vivo effect of agonist on the induction of stereotypy (continuous sniffing behavior in rat) at 0.4 umol/kg; assay type: functional
Rattus norvegicus [8] = assay: In Vivo effect on concentration of HVA in rat striatum at dose of 0.4 umol/kg administered intraperitoneally; assay type: functional
[9] = target: Dopamine D2 receptor (Bos taurus); assay: Potency to displace the specific in vitro binding of [3H]N-0437 to calf striatal membrane
Rattus norvegicus [10] = assay: In Vivo effect on concentration of HVA in rat striatum at dose of 10 umol/kg administered intraperitoneally; assay type: functional
Procedure, shortened: (§2)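 Female Wistar-derived rats (180–220 g) were given drug ip in saline and killed by cervical dislocation 1 h later. Striata were frozen and homogenized in 0.1 M perchloric acid, then centrifuged (3000g, 7 °C, 15 min). DOPAC and HVA were purified on Sephadex G10, separated by RP18 HPLC with electrochemical detection, and expressed as % of control.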

Rattus norvegicus [11] = assay: In Vivo effect of agonist on the induction of stereotypy (continuous sniffing behavior in rat) at 10 umol/kg; Inactive; assay type: functional, organism-based
Rattus norvegicus [12] = assay: In vivo effect on concentration of DOPAC in rat striatum at dose of 10 umol/kg administered intraperitoneally; assay type: functional; procedure, shortened: as §2
Rattus norvegicus [13] = assay: In Vivo effect on concentration of DOPAC in rat striatum at dose of 10 umol/kg administered intraperitoneally; assay type: functional; procedure, shortened: as §2
Rattus norvegicus [14] = assay: In Vivo effect of agonist on the induction of stereotypy (continuous sniffing behavior in rat) ED50
Rattus norvegicus [15] = assay: In Vivo effect of agonist on the induction of stereotypy (continuous sniffing behavior in rat) at 10 umol/kg

D(2) dopamine receptor, sequence (P61169 whole entry): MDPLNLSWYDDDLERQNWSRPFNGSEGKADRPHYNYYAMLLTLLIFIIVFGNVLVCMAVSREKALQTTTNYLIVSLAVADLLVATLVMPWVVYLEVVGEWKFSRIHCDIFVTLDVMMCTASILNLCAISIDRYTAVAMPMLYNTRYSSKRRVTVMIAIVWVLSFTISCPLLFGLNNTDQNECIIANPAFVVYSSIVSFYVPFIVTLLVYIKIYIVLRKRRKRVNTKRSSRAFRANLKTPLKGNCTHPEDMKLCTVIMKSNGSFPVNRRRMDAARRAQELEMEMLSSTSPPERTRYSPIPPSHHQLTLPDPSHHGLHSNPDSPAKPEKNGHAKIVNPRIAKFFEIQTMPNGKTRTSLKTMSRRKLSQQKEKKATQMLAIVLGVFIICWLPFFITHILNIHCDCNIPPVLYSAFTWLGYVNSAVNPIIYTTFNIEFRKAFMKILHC

Compound	logD [1]	pKa [2]	pKa [3]	IC50 (D(2) dopamine receptor)	Control (Rattus norvegicus [10])	other results
CCCN(CCC)C1CCc2ccc(O)cc2C1 (stereo not given)	1.45	9.4	10.7			Control (Rattus norvegicus [4]): 72%; Control (Rattus norvegicus [5]): 56%
CCCN1CCO[C@@H]2c3cccc(O)c3CC[C@H]21	2.22	7.4	10.5	75 nM		Control (Rattus norvegicus [6]): 101%; ED50 (Rattus norvegicus [7]): 7.5 mg/kg; Control (Rattus norvegicus [8]): 86%; IC50 [9]: 24 nM
CCCN(CCC)C1COc2c(O)cccc2C1 (stereo not given)	2.44	8.2	9.9	4 nM		
CCCN1CCO[C@@H]2c3cc(O)ccc3OC[C@H]21	1.97	6.1	10.3	3070 nM	100%	ED50 (Rattus norvegicus [11]): inactive; Control (Rattus norvegicus [12]): 100%
CCCN1CCO[C@@H]2c3cccc(O)c3OC[C@H]21	1.93	5.8	10.2	2920 nM	110%	Control (Rattus norvegicus [13]): 108%; ED50 (Rattus norvegicus [11]): inactive; IC50 [9]: 8900 nM
CCCN1CCO[C@@H]2c3cc(O)ccc3CC[C@H]21 [NAXAGOLIDE]	2.09	7.5	10.9	3 nM		Control (Rattus norvegicus [6]): 67%; Control (Rattus norvegicus [8]): 44%; ED50 (Rattus norvegicus [14]): 0.5 µmol/kg
CN1CCc2cccc3c2[C@H]1Cc1ccc(O)c(O)c1-3 [APOMORPHINE]					40%	Control (Rattus norvegicus [13]): 48%; ED50 (Rattus norvegicus [15]): 2.3 µmol/kg
CCCN(CCC)C1COc2ccc(O)cc2C1 (stereo not given)	2.39	8.1	9.6			
CCCN(CCC)C1CCc2c(O)cccc2C1 (stereo not given) [5-OH-DPAT]	1.53	9.4	10.9			Control (Rattus norvegicus [4]): 73%; Control (Rattus norvegicus [5]): 60%
